From ChEMBL document CHEMBL1828531, “Pyrazol-3-propanoic acid derivatives as novel inhibitors of leukotriene biosynthesis in human neutrophils” (Eur J Med Chem, 2011) come the findings set out here.

The target in experiment [1] is T1, Polyunsaturated fatty acid lipoxygenase ALOX12 (Homo sapiens) (UniProt P18054).
T1 sequence (whole entry): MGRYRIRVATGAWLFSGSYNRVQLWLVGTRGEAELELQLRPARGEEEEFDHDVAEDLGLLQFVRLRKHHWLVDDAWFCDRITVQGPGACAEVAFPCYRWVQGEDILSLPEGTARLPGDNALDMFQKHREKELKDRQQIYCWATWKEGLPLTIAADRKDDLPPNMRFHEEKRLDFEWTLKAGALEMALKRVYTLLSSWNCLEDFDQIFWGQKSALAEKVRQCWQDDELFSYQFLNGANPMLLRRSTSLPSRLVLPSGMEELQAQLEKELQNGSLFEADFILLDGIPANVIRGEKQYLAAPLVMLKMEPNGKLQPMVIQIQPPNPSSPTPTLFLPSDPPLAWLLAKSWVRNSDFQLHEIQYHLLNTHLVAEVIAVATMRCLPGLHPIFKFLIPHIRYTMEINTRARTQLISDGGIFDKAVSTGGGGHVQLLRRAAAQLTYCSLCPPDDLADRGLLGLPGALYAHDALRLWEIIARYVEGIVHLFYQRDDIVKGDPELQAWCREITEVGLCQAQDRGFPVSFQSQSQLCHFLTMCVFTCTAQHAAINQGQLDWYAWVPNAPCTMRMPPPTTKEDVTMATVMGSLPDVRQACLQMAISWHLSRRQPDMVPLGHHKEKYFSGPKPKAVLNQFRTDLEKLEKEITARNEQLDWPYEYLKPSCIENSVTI
In words: Inhibition of 12-Lipoxygenase-mediated 12-HETE in human neutrophil assessed as residual activity at 30 uM after 15 mins by HPLC analysis. The essentials:
(§1)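 Freshly isolated human blood neutrophils, 5 × 10^6/mL in PBS pH 7.4 with 1 mg/mL glucose and 1 mM CaCl2, preincubated with compound 15 min at RT. Stimulated with 2.5 µM A23187 plus 20 µM AA for 10 min at 37 °C. Stopped with methanol/HCl, PGB1 internal standard. 12-HETE or 15-HETE measured by HPLC. Residual activity tested at 30 µM.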

The target in experiment [2] is T2, Polyunsaturated fatty acid lipoxygenase ALOX15 (Homo sapiens, UniProt P16050).
T2 sequence (P16050 whole entry): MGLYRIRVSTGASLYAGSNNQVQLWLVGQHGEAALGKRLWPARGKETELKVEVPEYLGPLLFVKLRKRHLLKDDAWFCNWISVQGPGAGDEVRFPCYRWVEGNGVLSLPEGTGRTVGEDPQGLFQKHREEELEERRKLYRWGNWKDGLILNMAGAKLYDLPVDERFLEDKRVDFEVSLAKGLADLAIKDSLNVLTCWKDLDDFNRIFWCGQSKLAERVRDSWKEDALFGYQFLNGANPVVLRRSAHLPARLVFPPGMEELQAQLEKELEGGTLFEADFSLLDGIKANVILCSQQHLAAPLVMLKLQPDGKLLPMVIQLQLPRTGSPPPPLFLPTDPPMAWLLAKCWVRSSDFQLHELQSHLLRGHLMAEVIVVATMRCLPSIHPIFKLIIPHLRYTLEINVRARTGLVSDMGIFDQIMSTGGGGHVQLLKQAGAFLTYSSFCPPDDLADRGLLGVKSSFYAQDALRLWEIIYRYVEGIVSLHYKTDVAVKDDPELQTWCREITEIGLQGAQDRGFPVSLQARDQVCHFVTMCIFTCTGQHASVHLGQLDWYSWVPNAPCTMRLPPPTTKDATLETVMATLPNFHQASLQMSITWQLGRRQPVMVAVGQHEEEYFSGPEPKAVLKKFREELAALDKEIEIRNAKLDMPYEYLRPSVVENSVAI
The experiment in a line: Inhibition of 15-Lipoxygenase-mediated 15-HETE in human neutrophil after 15 mins by HPLC analysis. The essentials:
as §1

Experiment [3] can be described thus: Inhibition of mPGES1-mediated PGE2 production in IL1-beta stimulated human A549 cells after 15 mins. The settings on record: A549, 0.25 h. Format: cell-based. The method in brief:
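Microsomes from IL-1β (1 ng/ml, 72 h) stimulated A549 cells, diluted in 0.1 M potassium phosphate pH 7.4 with 2.5 mM glutathione. Compound or 1% DMSO added, 15 min at 4 °C. Started with 20 µM PGH2 (final), 1 min at 4 °C. Stopped with FeCl2/citric acid containing 11β-PGE2 internal standard. PGE2 by RP-C18 solid-phase extraction and peak integration.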

The target in experiment [4] is T3, Polyunsaturated fatty acid 5-lipoxygenase (Homo sapiens) (UniProt P09917).
T3 sequence (whole entry): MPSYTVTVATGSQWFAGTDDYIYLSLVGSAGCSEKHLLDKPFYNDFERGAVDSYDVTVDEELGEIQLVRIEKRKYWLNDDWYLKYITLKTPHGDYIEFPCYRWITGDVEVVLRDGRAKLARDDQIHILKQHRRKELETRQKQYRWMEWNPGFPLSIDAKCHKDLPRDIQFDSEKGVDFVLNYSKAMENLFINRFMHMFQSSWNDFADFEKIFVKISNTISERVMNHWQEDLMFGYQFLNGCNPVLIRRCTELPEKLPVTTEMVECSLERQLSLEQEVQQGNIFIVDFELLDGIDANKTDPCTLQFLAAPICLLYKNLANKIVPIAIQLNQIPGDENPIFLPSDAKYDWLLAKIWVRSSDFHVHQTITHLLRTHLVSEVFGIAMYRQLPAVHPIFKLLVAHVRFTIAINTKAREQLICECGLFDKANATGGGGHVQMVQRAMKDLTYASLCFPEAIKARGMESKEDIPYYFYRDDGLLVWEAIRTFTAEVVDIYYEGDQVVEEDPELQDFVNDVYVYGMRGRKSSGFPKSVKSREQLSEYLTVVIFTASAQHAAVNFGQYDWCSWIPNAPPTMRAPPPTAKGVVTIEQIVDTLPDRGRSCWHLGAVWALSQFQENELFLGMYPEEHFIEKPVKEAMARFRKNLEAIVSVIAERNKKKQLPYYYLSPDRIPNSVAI
The experiment in a line: Inhibition of recombinant human 5-Lipoxygenase expressed in Escherichia coli lysate assessed as residual activity at 10 uM after 10 mins by HPLC analysis. The essentials:
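Human 5-LO expressed at 30 °C in E. coli MV1190 (pT3-5LO); lysate 40,000 g supernatant in PBS pH 7.4 with 1 mM EDTA. Preincubated with compound 10 min at 4 °C, warmed 30 s at 37 °C. Started with 2 mM CaCl2 plus 20 µM AA, 10 min at 37 °C. Methanol stop, HPLC. Residual % versus 0.3% DMSO vehicle, n = 3–5.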

As a reminder, the IC50 is the point on the concentration scale where inhibition reaches its midpoint. Read a high IC50 as weaker potency in that assay. Consider `CC(C)(C)c1ccc(CN2CCN(C(=O)CCc3cc(-c4ccc(F)cc4)n(-c4ccc(Cl)nn4)n3)CC2)cc1`, for which the Activity in experiment [1] came to 103%; in experiment [4], 55.3%. For the same compound, the IC50 in experiment [2] and in experiment [3] was greater than 10 µM throughout.

On to `Cc1ccc(-c2cc(CCC(=O)Oc3ccc(C(C)C)cc3)nn2-c2ccc3ccccc3n2)cc1`, for which the results for the Activity in experiment [1] and in experiment [4] were 67.8% and 79.6%, respectively. Also, the IC50 in experiment [2] and in experiment [3] was greater than 10 µM throughout.

Consider `Cc1ccc(-c2cc(CCC(=O)N3CCN(Cc4ccc(C(C)(C)C)cc4)CC3)nn2-c2ccc3ccccc3n2)cc1`, for which the Activity was 111% in experiment [1] and 51.5% in experiment [4]. The half-maximal inhibitory concentration (IC50) in experiment [2] and in experiment [3] was greater than 10 µM each time.

In the case of `CCOC(=O)C1CCN(C(=O)CCc2cc(-c3ccc(C)cc3)n(-c3ccccc3)n2)CC1`, the Activity in experiment [1] was 98%; in experiment [4], 102%. The IC50 in experiment [2] and in experiment [3] was greater than 10 µM each time.

As to `Cc1ccc(-c2cc(CCC(=O)Oc3ccc(C(C)C)cc3)nn2-c2ccc(Cl)nn2)cc1`, the Activity is 77.1% in experiment [1] and 92.7% in experiment [4]. In addition, the IC50 in experiment [3] is greater than 10 µM.

As for `Cc1ccc(-c2cc(CCC(=O)N3CCN(Cc4ccc(C(C)(C)C)cc4)CC3)nn2-c2ccccc2)cc1`, the Activity in experiment [1] is 118%; in experiment [4] it was 85.6%. In addition, the IC50 in experiment [2] and in experiment [3] was greater than 10 µM each time.

Take `CCOC(=O)C1CCN(C(=O)CCc2cc(-c3ccc(C(F)(F)F)cc3)n(-c3ccc(Cl)nn3)n2)CC1`: the values for the Activity in experiment [1] and in experiment [4] were 90.4% and 72.6%, respectively. Moreover, the IC50 in experiment [2] and in experiment [3] was greater than 10 µM in each case.

`Cc1ccc(-c2cc(CCC(=O)Oc3ccc(C(C)C)cc3)nn2-c2ccccc2)cc1`: the Activity in experiment [1] was 67.2%; in experiment [4], 95.3%. For the same compound, the 50% inhibitory concentration (IC50) in experiment [2] and in experiment [3] was greater than 10 µM each time.

As for `CCOC(=O)C1CCN(C(=O)CCc2cc(-c3ccc(C)cc3)n(-c3ccc4ccccc4n3)n2)CC1`, the Activity in experiment [1] was 91.9%; in experiment [4], 69.9%. The half-maximal inhibitory concentration (IC50) in experiment [2] and in experiment [3] was greater than 10 µM each time.
